This note sets out measurements from ChEMBL document CHEMBL2177006 (J Med Chem, 2012).

In assay [1] the target is T1, Beta-secretase 1 (Homo sapiens, UniProt P56817). As to the kind of experiment: Inhibition of BACE1 in human HEK293 cells expressing APP Swedish mutant assessed as inhibition of amyloid beta (1 to 40) production after overnight incubation by sandwich ELISA. The class given is cell-based.
Assay [2] has as its target T1, Beta-secretase 1. As to the kind of experiment: Inhibition of human recombinant BACE1 using Glu-Ile-Asp-Leu-Met-Val-Leu-Asp as substrate incubated for 60 mins prior to substrate addition measured after 60 mins by FRET assay.
Assay [3] concerns Rattus norvegicus. Kind of assay: Antialzheimer activity in Sprague-Dawley rat assessed as reduction in amyloid beta 40 level in CSF at 30 mg/kg, po at 4 hrs by immunoassay relative to control. Format: functional. The arrangement: scale not given: the % may be the effect or the level left. In a few lines:
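At the set time they were euthanized with CO2 for 2 min. CSF was drawn from the cisterna magna with a 30 gauge needle, frozen on dry ice, stored at −80 °C, then assayed for Aβ40 by Meso Scale immunoassay.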

T1 sequence (P56817 whole entry): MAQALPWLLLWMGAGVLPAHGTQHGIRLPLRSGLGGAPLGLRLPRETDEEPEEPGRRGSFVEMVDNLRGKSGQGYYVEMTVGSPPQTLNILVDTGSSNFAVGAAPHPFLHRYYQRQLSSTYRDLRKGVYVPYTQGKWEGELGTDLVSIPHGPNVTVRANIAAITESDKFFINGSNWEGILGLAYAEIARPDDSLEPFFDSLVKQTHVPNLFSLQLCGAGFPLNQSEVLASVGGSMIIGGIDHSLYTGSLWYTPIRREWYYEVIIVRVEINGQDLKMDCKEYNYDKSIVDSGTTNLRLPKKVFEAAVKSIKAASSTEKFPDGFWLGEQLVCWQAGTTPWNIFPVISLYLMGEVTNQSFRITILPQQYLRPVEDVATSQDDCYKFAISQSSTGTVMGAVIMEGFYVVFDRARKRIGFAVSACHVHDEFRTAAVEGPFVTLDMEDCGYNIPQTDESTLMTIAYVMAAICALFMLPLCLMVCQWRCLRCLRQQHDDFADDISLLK

As to `CC(C)(C)Cc1cnc2c(c1)[C@@H](NC[C@@H](O)[C@H](Cc1ccc3c(c1)OCO3)NC(=O)c1cccnc1)CC1(CCC1)O2`, the IC50 in assay [1] was 67.6 nM; in assay [2] it was 26.1 nM.

For `CC(C)(C)Cc1cnc2c(c1)[C@@H](NC[C@@H](O)[C@H](Cc1ccc3c(c1)OCO3)NC(=O)c1ccc(F)nc1)CC1(CCC1)O2`, the IC50 in assay [1] amounted to 69.5 nM; in assay [2], 48.4 nM.

Regarding `COCC(=O)N[C@@H](Cc1ccc2c(c1)OCO2)[C@H](O)CN[C@H]1CC2(CCC2)Oc2ncc(CC(C)(C)C)cc21`, the IC50 in assay [1] is 16.8 nM; in assay [2], 5.4 nM.

On to `CC(C)C(=O)N[C@@H](Cc1ccc2c(c1)OCO2)[C@H](O)CN[C@H]1CC2(CCC2)Oc2ncc(CC(C)(C)C)cc21`, for which the IC50 in assay [1] amounted to 812 nM.

As for `CC(C)(C)Cc1cnc2c(c1)[C@@H](NC[C@@H](O)[C@H](Cc1ccc3c(c1)OCO3)NC(=O)[C@@H]1CCCO1)CC1(CCC1)O2`, the IC50 in assay [1] was determined as 27.5 nM; in assay [2], 20.4 nM.

With `C[C@@H](F)C(=O)N[C@@H](Cc1ccc2c(c1)OCO2)[C@H](O)CN[C@H]1CC2(CCC2)Oc2ncc(CC(C)(C)C)cc21`, the IC50 in assay [1] is 55.5 nM.

In the case of `CC(C)(C)Cc1cnc2c(c1)[C@@H](NC[C@@H](O)[C@H](Cc1ccc3c(c1)OCO3)NC(=O)c1ccccc1F)CC1(CCC1)O2`, the IC50 came out at 1150 nM in assay [1] and 76.6 nM in assay [2].

Consider `CC(C)(C)Cc1cnc2c(c1)[C@@H](NC[C@@H](O)[C@H](Cc1ccc3c(c1)OCO3)NC(=O)c1cccnc1F)CC1(CCC1)O2`, for which the IC50 in assay [1] was found to be 64.3 nM; in assay [2], 33.2 nM.

As to `COc1ccc(C[C@H](NC(C)=O)[C@H](O)CN[C@H]2CC3(CCC3)Oc3ncc(CC(C)(C)C)cc32)cc1OC`, the IC50 in assay [1] was 9.3 nM; in assay [2] it was 18.2 nM.

For the compound `CC(=O)N[C@@H](Cc1ccc(OC(F)F)c(OC(F)F)c1)[C@H](O)CN[C@H]1CC2(CCC2)Oc2ncc(CC(C)(C)C)cc21`, the IC50 in assay [1] was determined as 238 nM; in assay [2], 35.2 nM.

As to `CC(=O)N[C@@H](Cc1ccc2c(c1)OCO2)[C@H](O)CN[C@H]1CC2(CCC2)Oc2ncc(CC(C)(C)C)cc21`, the Activity in assay [3] was 52%. Moreover, the IC50 stood at 5.5 nM in assay [1] and 8 nM in assay [2].

A word on the IC50: it is the concentration at which inhibition is half-maximal.
